# ChEMBL document CHEMBL1127785, “[[omega-(Heterocyclylamino)alkoxy]benzyl]-2,4-thiazolidinediones as potent antihyperglycemic agents” (1994)
# The source made the active and inactive calls. The calls are words filed in the database; no cut-off is given here.
# Key:
# Mus musculus [1] = assay: Percent reduction in area under glucose tolerance curve (AUC) was determined at 3000 umol/kg dose of diet in mice; type: functional
# Summary of the method: (§1)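 C57 Bl/6 ob/ob mice, 9–10 weeks old at purchase, 6–8 per group, kept at 26 ± 2 °C on a 12 h light/dark cycle. Compound was mixed into powdered diet, given fresh daily for 8 days. Mice were then fasted 5 h and given oral glucose 3 g/kg. Tail blood glucose was measured at 0, 45, 90 and 135 min by hexokinase/G6PDH. Read-out is % AUC reduction vs controls (trapezoid rule), Student's t-test.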
# Mus musculus [2] = assay: Percent reduction in area under glucose tolerance curve (AUC) was determined at 100 umol/kg dose of diet in mice; IA = No significant activity; type: functional, organism-based; summary of the method: as §1
# Mus musculus [3] = assay: Percent reduction in area under glucose tolerance curve at 300 uM/kg dose in diet of mice.; type: functional; summary of the method: as §1
# Mus musculus [4] = assay: Percent reduction in area under glucose tolerance curve (AUC) was determined at 1000 umol/kg dose of diet in mice; type: functional; summary of the method: as §1
# Mus musculus [5] = assay: Percent reduction in area under glucose tolerance curve (AUC) was determined at 30 umol/kg dose of diet in mice; IA = No significant activity; type: functional, organism-based; summary of the method: as §1
# Mus musculus [6] = assay: Percent reduction in area under glucose tolerance curve at 100 uM/kg dose in diet of mice.; type: functional; summary of the method: as §1
# Mus musculus [7] = assay: Percent reduction in area under glucose tolerance curve (AUC) was determined at 30 umol/kg dose of diet in mice; type: functional; summary of the method: as §1
# Mus musculus [8] = assay: Percent reduction in area under glucose tolerance curve (AUC) was determined at 10 umol/kg dose of diet in mice; IA = No significant activity; type: functional, organism-based; summary of the method: as §1
# Mus musculus [9] = assay: Percent reduction in area under glucose tolerance curve (AUC) was determined at 10 umol/kg dose of diet in mice; type: functional; summary of the method: as §1
# Mus musculus [10] = assay: Percent reduction in area under glucose tolerance curve (AUC) was determined at 1000 umol/kg dose of diet in mice; IA = No significant activity; type: functional, organism-based; summary of the method: as §1
# Mus musculus [11] = assay: Percent reduction in area under glucose tolerance curve (AUC) was determined at 300 umol/kg dose of diet in mice; IA = No significant activity; type: functional, organism-based; summary of the method: as §1
# Mus musculus [12] = assay: Percent reduction in area under glucose tolerance curve (AUC) was determined at 3 umol/kg dose of diet in mice; IA = No significant activity; type: functional, organism-based; summary of the method: as §1
# Mus musculus [13] = species on record: Mus musculus; assay: No significant effect dose level on blood hemoglobin.; type: functional
# Summary of the method: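 Blood hemoglobin content was measured in C57 Bl/6 ob/ob mice after 8 days of compound given by dietary admixture. The value is the highest dose (µmol/kg of diet) with no significant reduction in blood hemoglobin.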
# Mus musculus [14] = species on record: Mus musculus; assay: Antihyperglycemic potency dose producing approximately 25% reduction in area under glucose tolerance curve; type: functional; summary of the method: as §1
# [15] = Selectivity ratio for Antihyperglycemic potency dose and No significant effect dose; type: functional
# Mus musculus [16] = assay: Percent reduction in area under glucose10 umol/kg dose of diet in mice; type: functional; summary of the method: as §1
# Mus musculus [17] = assay: Percent reduction in area under glucose tolerance curve (AUC) was determined at 3 umol/kg dose of diet in mice; type: functional; summary of the method: as §1
smiles,measurement,setting,value
CCc1ccc(CCOc2ccc(CC3SC(=O)NC3=O)cc2)nc1 (stereo not drawn) [PIOGLITAZONE],Reduction,Mus musculus [1],63%
same,Reduction,Mus musculus [2],inactive
same,Reduction,Mus musculus [3],35%
same,Reduction,Mus musculus [4],62%
CN(CC(Oc1ccc(CC2SC(=O)NC2=O)cc1)c1ccccc1)c1nc2ccccc2o1 (stereo not drawn),Reduction,Mus musculus [5],Not significant
CC(C)N(CCOc1ccc(CC2SC(=O)NC2=O)cc1)c1nc2ccccc2o1 (stereo not drawn),Reduction,Mus musculus [6],20%
Cc1nc(N(C)CCOc2ccc(CC3SC(=O)NC3=O)cc2)sc1C (stereo not drawn),Reduction,Mus musculus [7],47%
same,Reduction,Mus musculus [8],Not significant
CN(CC(O)COc1ccc(CC2SC(=O)NC2=O)cc1)c1nc2ccccc2o1 (stereo not drawn),Reduction,Mus musculus [2],Not significant
CN(CCOc1ccc(/C=C2\SC(=O)NC2=O)cc1)c1ccccn1,Reduction,Mus musculus [5],inactive
same,Reduction,Mus musculus [3],47%
CN(CCOc1ccc(CC2SC(=O)NC2=O)cc1)c1ncc(-c2ccccc2)o1 (stereo not drawn),Reduction,Mus musculus [7],22%
same,Reduction,Mus musculus [9],20%
O=C1NC(=O)C(Cc2ccc(OCCNc3ncccn3)cc2)S1 (stereo not drawn),Reduction,Mus musculus [7],15%
CN(CCOc1ccc(C2SC(=O)NC2=O)cc1)c1nc2ccccc2o1 (stereo not drawn),Reduction,Mus musculus [10],inactive
CC(CN(C)c1nc2ccccc2o1)Oc1ccc(CC2SC(=O)NC2=O)cc1 (stereo not drawn),Reduction,Mus musculus [11],Not significant
CN(CCOc1ccc(CC2SC(=O)NC2=O)cc1)c1ccc([N+](=O)[O-])cn1 (stereo not drawn),Reduction,Mus musculus [5],Not significant
O=C(NCCOc1ccc(CC2SC(=O)NC2=O)cc1)Nc1ccc(Cl)c(Cl)c1 (stereo not drawn),Reduction,Mus musculus [11],Not significant
CN(CCOc1ccc(/C=C2\SC(=O)NC2=O)cc1)c1nc2ccccc2o1,Reduction,Mus musculus [3],30%
CC(=O)N(CCOc1ccc(CC2SC(=O)NC2=O)cc1)c1ncccn1 (stereo not drawn),Reduction,Mus musculus [7],19%
O=C(NCCOc1ccc(CC2SC(=O)NC2=O)cc1)Nc1ccccc1 (stereo not drawn),Reduction,Mus musculus [6],21%
same,Reduction,Mus musculus [4],58%
Cc1cccc(N(C)CCOc2ccc(CC3SC(=O)NC3=O)cc2)n1 (stereo not drawn),Reduction,Mus musculus [5],Not significant
same,Reduction,Mus musculus [3],33%
CN(CCOc1ccc(CC2SC(=O)NC2=O)cc1)/C(=N/c1ccccc1)NC#N (stereo not drawn),Reduction,Mus musculus [11],Not significant
CN(CCOc1ccc(CC2SC(=O)NC2=O)cc1)c1ccc(N)cn1 (stereo not drawn),Reduction,Mus musculus [5],Not significant
CN(CCOc1ccc(CC2SC(=O)NC2=O)cc1)c1nccs1 (stereo not drawn),Reduction,Mus musculus [6],58%
same,Reduction,Mus musculus [8],Not significant
Cc1nc(N(C)CCOc2ccc(CC3SC(=O)NC3=O)cc2)oc1C (stereo not drawn),Reduction,Mus musculus [7],33%
same,Reduction,Mus musculus [9],16%
same,Reduction,Mus musculus [12],Not significant
CN(CCCOc1ccc(CC2SC(=O)NC2=O)cc1)c1nc2ccccc2o1 (stereo not drawn),Reduction,Mus musculus [2],inactive
same,Reduction,Mus musculus [3],32%
CN1C(=O)SC(Cc2ccc(OCCN(C)c3nc4ccccc4o3)cc2)C1=O (stereo not drawn),Reduction,Mus musculus [2],Not significant
same,Reduction,Mus musculus [4],42%
CN(CCCCOc1ccc(CC2SC(=O)NC2=O)cc1)c1nc2ccccc2o1 (stereo not drawn),Reduction,Mus musculus [5],Not significant
same,Reduction,Mus musculus [3],25%
CN(CCOc1ccc(CC2SC(=O)NC2=O)cc1)c1ccccn1 (stereo not drawn) [ROSIGLITAZONE],Reduction,Mus musculus [7],41%
same,Reduction,Mus musculus [6],56%
same,Dose,Mus musculus [13],300 µM/kg
same,Dose,Mus musculus [14],3 µM/kg
same,Selectivity ratio,[15],100
same,Reduction,Mus musculus [16],31%
same,Reduction,Mus musculus [3],61%
same,Reduction,Mus musculus [17],17%
CN(CCOc1ccc(CC2SC(=O)NC2=O)cc1)c1nccc(-c2ccccc2)n1 (stereo not drawn),Reduction,Mus musculus [8],Not significant
CN(CCOc1ccc(CCC2SC(=O)NC2=O)cc1)c1nc2ccccc2o1 (stereo not drawn),Reduction,Mus musculus [2],Not significant
CN(CCOc1ccc(CC2SC(=O)NC2=O)cc1)C(=O)Nc1ccccc1 (stereo not drawn),Reduction,Mus musculus [3],27%
